In one assay the target is T1, Adenosine receptor A3 (Homo sapiens, UniProt P0DMS8).
T1 sequence (P0DMS8 whole entry): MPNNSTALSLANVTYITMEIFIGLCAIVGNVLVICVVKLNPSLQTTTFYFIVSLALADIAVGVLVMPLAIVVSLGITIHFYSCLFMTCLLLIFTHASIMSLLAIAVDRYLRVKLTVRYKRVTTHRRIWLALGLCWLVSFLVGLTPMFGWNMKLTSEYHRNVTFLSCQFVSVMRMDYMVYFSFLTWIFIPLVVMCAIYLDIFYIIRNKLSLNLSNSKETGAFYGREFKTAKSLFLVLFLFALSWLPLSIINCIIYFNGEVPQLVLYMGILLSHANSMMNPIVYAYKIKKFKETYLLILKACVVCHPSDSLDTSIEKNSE
Description: Displacement of [3H]NECA from human adenosine A3 receptor in stably transfected HEK cells. The assay is classed as cell-based, HEK293. The gist of the method: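 Competition for specific [³H]NECA binding at human recombinant A3 receptor stably transfected into HEK cells; Ki reported in nM.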

Assay [1] deals with Adenosine receptors; A1 & A3 (Homo sapiens) (UniProt P30542+P0DMS8). Kind of assay: Ratio of binding affinity for adenosine A3 receptor to adenosine A1 receptor. It is filed as protein assay.
The target in assay [2] is Adenosine receptors; A1 & A2a (Homo sapiens) (UniProt P30542+P29274). Kind of assay: Ratio of binding affinity for adenosine A2A receptor to adenosine A1 receptor. It is filed as protein assay.
The next assay addresses T2, Adenosine receptor A1 (Homo sapiens, UniProt P30542).
T2 sequence (P30542 whole entry): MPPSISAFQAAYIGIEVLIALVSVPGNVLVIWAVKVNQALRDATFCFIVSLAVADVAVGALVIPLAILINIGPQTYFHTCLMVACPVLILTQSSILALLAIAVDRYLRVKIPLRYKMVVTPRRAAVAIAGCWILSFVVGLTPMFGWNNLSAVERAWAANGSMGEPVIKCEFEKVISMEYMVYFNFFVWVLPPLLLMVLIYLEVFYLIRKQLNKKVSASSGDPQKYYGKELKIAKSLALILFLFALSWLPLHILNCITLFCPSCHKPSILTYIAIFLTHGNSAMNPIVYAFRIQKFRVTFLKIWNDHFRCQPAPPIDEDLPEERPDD
Description: Displacement of [3H]CCPA from human adenosine A1 receptor expressed in CHO cells. The assay is classed as cell-based.

The target in assay [3] is T3, Adenosine receptor A2b (Homo sapiens) (UniProt P29275).
T3 sequence (whole entry): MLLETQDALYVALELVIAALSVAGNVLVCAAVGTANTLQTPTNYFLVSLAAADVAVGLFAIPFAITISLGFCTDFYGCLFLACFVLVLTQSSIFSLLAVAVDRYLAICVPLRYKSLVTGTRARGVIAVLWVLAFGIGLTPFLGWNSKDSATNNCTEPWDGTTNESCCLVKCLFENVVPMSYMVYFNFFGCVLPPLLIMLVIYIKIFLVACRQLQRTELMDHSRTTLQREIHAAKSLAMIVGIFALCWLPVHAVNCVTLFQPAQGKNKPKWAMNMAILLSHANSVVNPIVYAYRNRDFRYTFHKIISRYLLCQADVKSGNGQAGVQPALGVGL
Description: Potency NECA-induced signal mediated by human A2B receptor in CHO cells at 100 uM. It is filed as cell-based. The essentials: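 Adenylyl cyclase activation measured in membranes from CHO cells stably transfected with human A2B receptor; test compounds at […], response expressed as percent of maximal NECA signal.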

The target in a further assay is Adenosine receptor A2a (Homo sapiens, UniProt P29274). Description: Displacement of [3H]NECA from human adenosine A2A receptor in stably transfected CHO cells. It is filed as cell-based. The gist of the method:
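Radioligand displacement of specific [³H]NECA binding to human recombinant A2A receptor stably expressed in CHO cells; affinity given as Ki (nM).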

Chain of Adenosine receptor A2a (P29274 whole entry): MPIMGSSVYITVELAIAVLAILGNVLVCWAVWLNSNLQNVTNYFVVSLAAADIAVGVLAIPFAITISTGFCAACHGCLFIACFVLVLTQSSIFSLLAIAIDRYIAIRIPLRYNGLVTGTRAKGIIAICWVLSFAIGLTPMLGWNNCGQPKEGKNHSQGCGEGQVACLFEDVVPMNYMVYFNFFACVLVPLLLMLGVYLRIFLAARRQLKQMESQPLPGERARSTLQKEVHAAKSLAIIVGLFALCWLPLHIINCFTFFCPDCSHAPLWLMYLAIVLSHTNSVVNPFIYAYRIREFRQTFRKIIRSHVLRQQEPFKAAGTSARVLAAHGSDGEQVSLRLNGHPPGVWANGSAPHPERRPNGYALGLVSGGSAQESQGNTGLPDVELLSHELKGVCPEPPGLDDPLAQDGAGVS
Chain of Adenosine receptors; A1 & A2a (Homo sapiens) (P29274 whole entry, looked up, one chain of several): as the sequence (P29274 whole entry) above

On to `Nc1nc(NC(=O)CCc2ccccc2)nc2c1ncn2[C@@H]1O[C@H](CO)[C@@H](O)[C@H]1O`, for which the Ki was determined as 2.71 µM at Adenosine receptor A3, 0.432 µM at Adenosine receptor A1 and 4.57 µM at Adenosine receptor A2a. Moreover, the Ratio worked out at 6 in assay [1] and 11 in assay [2]. The Potency in assay [3] is below 20%.

As for `O=C(CCc1ccccc1)Nc1nc(NC2CCCC2)c2ncn([C@@H]3O[C@H](CO)[C@@H](O)[C@H]3O)c2n1`, the inhibitory constant (Ki) was found to be 1.25 µM on Adenosine receptor A3, 0.0207 µM at Adenosine receptor A1 and 5.66 µM on Adenosine receptor A2a. Besides, the Ratio in assay [1] turned out to be 60; in assay [2], 273. Besides, the Potency in assay [3] was below 20%.

Regarding `Nc1nc(NC(=O)CCC2CCCC2)nc2c1ncn2[C@@H]1O[C@H](CO)[C@@H](O)[C@H]1O`, the inhibitory constant (Ki) at Adenosine receptor A3 came to 1.04 µM; at Adenosine receptor A1, 0.252 µM; on Adenosine receptor A2a it was 2 µM. Besides, the Ratio was found to be 4 in assay [1] and 8 in assay [2]. For the same compound, the Potency in assay [3] was below 20%.

Compound `OC[C@H]1O[C@@H](n2cnc3c(NC4CCCC4)nc(Cl)nc32)[C@H](O)[C@@H]1O` gave a Potency in assay [3] below 20%.

Regarding `Nc1nc(NC(=O)/C=C/c2ccccc2)nc2c1ncn2[C@@H]1O[C@H](CO)[C@@H](O)[C@H]1O`, the figures for the Ki at Adenosine receptor A3, on Adenosine receptor A1 and on Adenosine receptor A2a were 0.9 µM, 0.0707 µM and 4.1 µM, respectively. In addition, the Ratio in assay [1] turned out to be 13; in assay [2], 58. In assay [3], this compound yielded a Potency below 20%.

On to `CCNC(=O)[C@H]1O[C@@H](n2cnc3c(N)nc(NC(=O)CCC4CCCC4)nc32)[C@H](O)[C@@H]1O`, for which the Ki at Adenosine receptor A3 amounted to 1.01 µM; at Adenosine receptor A1 it was 5.45 µM; at Adenosine receptor A2a, 10.8 µM. The Ratio in assay [1] turned out to be 0.2; in assay [2] it was 2. The compound also came in with a Potency in assay [3] below 20%.

As to `Nc1nc(NC(=O)CCCC2CCCCC2)nc2c1ncn2[C@@H]1O[C@H](CO)[C@@H](O)[C@H]1O`, the values for the Ki on Adenosine receptor A3, at Adenosine receptor A1 and on Adenosine receptor A2a were 1.06 µM, 0.733 µM and 1.94 µM, respectively. Besides, the figures for the Ratio in assay [1] and in assay [2] were 1.4 and 3, respectively. In assay [3], the Potency is below 20%.

With `Nc1nc(NC(=O)C2CCCCC2)nc2c1ncn2[C@@H]1O[C@H](CO)[C@@H](O)[C@H]1O`, the inhibition constant (Ki) is 2.76 µM on Adenosine receptor A3, 1.62 µM at Adenosine receptor A1 and 1.78 µM at Adenosine receptor A2a. Further, the Ratio in assay [1] was 1.7; in assay [2], 1.1. The compound further showed a Potency in assay [3] below 20%.

As to `O=C(CCC1CCCC1)Nc1nc(NC2CCCC2)c2ncn([C@@H]3O[C@H](CO)[C@@H](O)[C@H]3O)c2n1`, the inhibitory constant (Ki) is 1.41 µM at Adenosine receptor A3, 0.0318 µM on Adenosine receptor A1 and 2.18 µM on Adenosine receptor A2a. Also, the Ratio came to 44 in assay [1] and 69 in assay [2]. Further, the Potency in assay [3] is below 20%.

For `CCNc1nc(NC(=O)CC2CCCCC2)nc2c1ncn2[C@@H]1O[C@H](CO)[C@@H](O)[C@H]1O`, the results for the Ki at Adenosine receptor A3, at Adenosine receptor A1 and on Adenosine receptor A2a were 0.181 µM, 0.207 µM and 7.75 µM, respectively. Moreover, the Ratio in assay [1] turned out to be 0.9; in assay [2] it was 37. In assay [3], this compound came in with a Potency below 20%.

On to `Nc1nc(NC(=O)CC2CCCCC2)nc2c1ncn2[C@@H]1O[C@H](CO)[C@@H](O)[C@H]1O`, for which the inhibitory constant (Ki) amounted to 1.23 µM at Adenosine receptor A3, 0.342 µM at Adenosine receptor A1 and 2.41 µM at Adenosine receptor A2a. Also, the Ratio in assay [1] was 4; in assay [2] it was 7. The Potency in assay [3] is below 20%.

For the origin of these results see ChEMBL document CHEMBL1147632, “2-(N-acyl) and 2-N-acyl-N(6)-substituted analogues of adenosine and their affinity at the human adenosine receptors” (Bioorg Med Chem Lett, 2004).
